Converted amounts (≈) assume the structure as drawn. The source made the active and inactive calls. The rule behind the calls is not given here.
Legend:
[1] = target: Tubulin (Homo sapiens) (UniProt P68371+Q9H4B7+P0DPH7+P68366+Q13509+Q71U36+P04350+Q3ZCM7+P07437+P68363+Q9BQE3+Q6PEY2+Q13885+Q9BVA1+Q9BUF5); test: Inhibition of tubulin polymerization in human DU145 cells after 24 hrs by Western blotting analysis; assay type: cell-based; conditions: DU-145
[2] = tested on: Mus musculus; test: Clearance in ICR mouse at 5 mg/kg, iv by LC-MS/MS analysis; assay type: ADME, organism-based; set-up: dose 5 mg/kg, route intravenous; conditions: in vivo
Summary of the method: (§1)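 Male ICR mice, 6–8 weeks old, N=3 per group. Single 5 mg/kg dose in NMP:PEG300:water (1:4:5 v/v), given as IV bolus or oral gavage. Serial arterial blood was drawn through a carotid cannula at 2–360 min. Plasma was protein-precipitated with acetonitrile containing internal standard and assayed by LC/MS/MS. Parameters were derived by noncompartmental analysis.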

[3] = Cytotoxicity against human HepG2 cells after 4 hrs by Alamar Blue assay; assay type: cell-based; conditions: read-out: LD50
[4] = tested on: Plasma; test: Plasma protein binding in rat at 10 to 50 uM by equilibrium dialysis; assay type: ADME, cell-free
[5] = tested on: MDCK; test: Apparent permeability from apical to basolateral side in MDCK cells expressing MDR-1 at 10 uM after 90 mins by LC-MS/MS analysis; assay type: ADME, cell-based, Canis lupus familiaris; conditions: dog, 1.5 h
Summary of the method: (§2)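 MDCK-MDR1 (Pgp-expressing) monolayers were used 3–4 days post-seeding, only if TEER exceeded 1000 Ω·cm² before and after the run. Compound starting concentration was 10 μM. Transport was measured A→B and B→A over 90 min and quantified by LC/MS/MS. Apparent permeabilities gave the efflux ratio.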

[6] = tested on: 2008; test: Growth inhibition of human 2008 cells; assay type: functional
[7] = target: T1, Tubulin (Sus scrofa) (UniProt P02554+P02550); test: Competitive binding affinity to pig brain tubulin vinblastine binding site at 0.1 to 100 uM after 1 hr by mass spectrophotometric analysis in presence of vinblastine
Summary of the method: (§3)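 Porcine brain tubulin (1.0 mg/mL) in PIPES 80 mM, MgCl₂ 2 mM, EGTA 0.5 mM, pH 6.9, at 37 °C. […] Competitor was 0.1–100 μM for 1 h. Unbound ligand in the 30 kDa ultrafiltrate was measured by MS. Runs were in triplicate; IC50 came from a Hill fit.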

[8] = Cytotoxicity against human U87 cells after 96 hrs by sulforhodamine B assay; assay type: functional, cell-based, U-87MG ATCC; conditions: U-87 MG
[9] = tested on: Mus musculus; test: AUC in ICR mouse at 5 mg/kg, iv by LC-MS/MS analysis; assay type: ADME, organism-based, Plasma; set-up: dose 5 mg/kg, route intravenous; conditions: in vivo; summary of the method: as §1
[10] = tested on: MDCK; test: Apparent permeability from basolateral to apical side in MDCK cells expressing MDR-1 at 10 uM after 90 mins by LC-MS/MS analysis; assay type: ADME, cell-based, Canis lupus familiaris; conditions: dog, 1.5 h; summary of the method: as §2
[11] = Solubility of the compound in PBS by nephelometric analysis; assay type: physicochemical
Summary of the method: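 Aqueous solubility in PBS was measured by nephelometry; the limit of complete solubility was taken as the concentration giving a statistical increase of light scattering over blank.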

[12] = tested on: Mus musculus; test: Oral bioavailability in ICR mouse at 5 mg/kg by LC-MS/MS analysis; assay type: ADME, organism-based; conditions: in vivo
Summary of the method: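 Male ICR mice, 6–8 weeks old (N=3 per group), with a carotid artery cannula implanted one day before dosing. Dosed at 5 mg/kg in NMP:PEG300:water (1:4:5) as an IV bolus or by oral gavage. Blood drawn at 2–360 min; plasma protein-precipitated with acetonitrile containing internal standard, assayed by LC/MS/MS; noncompartmental analysis.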

[13] = target: T1, Tubulin (Sus scrofa); test: Competitive binding affinity to pig brain tubulin paclitaxel binding site at 0.1 to 100 uM after 1 hr by mass spectrophotometric analysis in presence of paclitaxel and GTP; summary of the method: as §3
[14] = target: Tubulin (Sus scrofa, UniProt P02554+P02550); test: Competitive binding affinity to pig brain tubulin colchicine binding site after 1 hr by mass spectrophotometric analysis in presence of colchicine; assay type: tissue-based
Summary of the method: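 Porcine brain tubulin (1.0 mg/mL) in PIPES 80 mM, MgCl₂ 2 mM, EGTA 0.5 mM, pH 6.9, at 37 °C. Competitor was 0.1–100 μM for 1 h. Unbound ligand in the 30 kDa ultrafiltrate was measured by MS. Runs were in triplicate; IC50 came from a Hill fit.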

[15] = tested on: MES-SA; test: Resistance factor, ratio of GI50 for multidrug-resistant human MES-SA/Dx5 cells to GI50 for human MES-SA cells; assay type: functional
[16] = tested on: DU-145; test: Cell cycle arrest in human DU145 cells assessed as accumulation at subG1 phase at 0.005 to 0.02 uM after 24 hrs by propidium iodide staining-based FACS flow cytometric analysis; assay type: functional
Summary of the method: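 DU145 cells were plated at 1.0×10⁶ per dish in DMEM/10% FBS and treated 24 h later with increasing concentrations. After 24 h, attached and floating cells were pooled and fixed in ice-cold 70% ethanol for at least 24 h. Cells were stained with propidium iodide (50 μg/mL) plus RNase A for 30 min at 37 °C, then read on a FACScan with cell-cycle modelling.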

[17] = tested on: A-431; test: Cytotoxicity against human A431 cells after 96 hrs by trypan blue exclusion assay; assay type: functional; conditions: A-431, 96 h
Summary of the method: (§4)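 Cells were grown in DMEM or RPMI with 10% FBS and plated at 2.5×10⁴ cells/well in 12-well dishes. Compounds were added 24 h later at various concentrations. After 96 h, viable cells were counted by trypan blue exclusion from duplicate wells. Results are the mean of two independent experiments.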

[18] = tested on: DU-145; test: Mitotoic arrest in human DU145 cells assessed as complete depolymerization of microtubule cytoskeleton at 25 nM after 24 hrs by FITC and propidium iodide staining-based confocal laser microscopic analysis; assay type: functional, cell-based
Summary of the method: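 DU145 cells grown on glass coverslips, exposed to 0.025 μM for 24 h, fixed in 4% paraformaldehyde, permeabilized in PBS with 10% FBS/0.1% Triton X-100, stained with FITC-conjugated anti-α-tubulin (DM1A, 1 h, 37 °C) and propidium iodide (1 μg/mL, 5 min), then imaged by confocal microscopy (60× objective, XYZ-sectioning); DMSO-treated cells as vehicle.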

[19] = tested on: 2008; test: Resistance factor, ratio of GI50 for paclitaxel-resistant human 2008/17/4 cells to GI50 for human 2008 cells; assay type: functional
[20] = tested on: Mus musculus; test: AUC in ICR mouse at 5 mg/kg, po by LC-MS/MS analysis; assay type: ADME, organism-based, Plasma; set-up: dose 5 mg/kg, route oral; conditions: in vivo; summary of the method: as §1
[21] = Cytotoxicity against human H80 cells after 96 hrs by trypan blue exclusion assay; assay type: functional; conditions: H80, 96 h; summary of the method: as §4
[22] = organism: Bos taurus; test: Inhibition of bovine brain tubulin assessed as destabilization of microtubule polymerization at 10 uM over 40 mins by spectrophotometric analysis
Summary of the method: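 Purified bovine brain tubulin was incubated at 37 °C with 10 μM compound, DMSO or reference agents. Polymerization was followed as rising absorbance at 340 nm over 40 min. Data are representative of three independent experiments.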

[23] = tested on: DU-145; test: Cytotoxicity against human DU145 cells after 96 hrs by trypan blue exclusion assay; assay type: functional, cell-based; summary of the method: as §4
[24] = Cytotoxicity against human Caco2 cells after 1 hr by Alamar Blue assay; assay type: cell-based; conditions: Caco-2 cells, read-out: LD50
[25] = tested on: BT-474; test: Cytotoxicity against human BT474 cells after 96 hrs by trypan blue exclusion assay; assay type: functional; conditions: BT-474, 96 h; summary of the method: as §4

COc1cc(OC)c(/C=C/S(=O)(=O)Nc2ccc(OC)c(N)c2)c(OC)c1
inhibition [1]: Dose-dependent effect | CL [2]: 2.48 L/h/kg | CC50 at 4 h [3]: > 1 mM | PPB [4]: 99.73% | Papp [5]: 9.1 ×10⁻⁶ cm/s | GI50 [6]: 6 nM | Activity [7]: inactive | IC50 [8]: 9 nM | AUC [9]: 2.04 µg·h/mL | Papp [10]: 72 ×10⁻⁶ cm/s | solubility kinetic [11]: 62.5 µM (≈ 24.7 µg/mL) | F [12]: 34% | Activity [13]: inactive | IC50 [14]: 3.68 µM | RatioGI50 [15]: 1.6 | Activity [16]: Active | GI50 [17]: 5 nM | Activity [18]: Active | RatioGI50 [19]: 1 | AUC [20]: 0.7 µg·h/mL | GI50 [21]: 4 nM | inhibition [22]: Active | Activity [23]: Dose-dependent effect | IC50 ([23]; DU-145, 96 h): 5 nM | CC50 at 1 h [24]: > 1 mM | GI50 [25]: 10 nM

Source: ChEMBL document CHEMBL2396655, “Design, synthesis, and biological evaluation of (E)-N-aryl-2-arylethenesulfonamide analogues as potent and orally bioavailable microtubule-targeted anticancer agents” (J Med Chem, 2013)
